From ChEMBL document CHEMBL3396961, “Novel pyrazole-5-carboxamide and pyrazole-pyrimidine derivatives: synthesis and anticancer activity” (Eur J Med Chem, 2015)

Key:
MGC-803 [1] = assay: Cytotoxicity against human MGC803 cells after 48 hrs by MTT assay; type: functional, cell-based; conditions: MGC-803, 48 h
Outline: (§1)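 Cells were grown to log phase in RPMI 1640 with 10% FBS and seeded at 3×10^4 cells/mL. After 24 h preincubation (37 °C, 5% CO2) they were exposed 48 h to preset concentrations, 6 wells each; vehicle 0.1% DMSO, 5-fluorouracil as reference. MTT (2.5 mg/mL in PBS) for 4 h, formazan dissolved in DMSO, A570 read. IC50 taken at 50% survival; mean ± SD of three experiments in triplicate.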

[2] = Cytotoxicity against human SGC7901 cells after 48 hrs by MTT assay; type: functional, cell-based; conditions: SGC-7901, 48 h; outline: as §1
Bcap37 = assay: Cytotoxicity against human Bcap37 cells after 48 hrs by MTT assay; type: functional, cell-based; conditions: Bcap37, 48 h; outline: as §1
[3] = molecular target: Telomerase reverse transcriptase (Homo sapiens, UniProt O14746); assay: Inhibition of telomerase in human MGC803 cells after 24 hrs by TRAP-PCR-ELISA; type: cell-based, MGC-803
MGC-803 [4] = assay: Cell cycle arrest in human MGC803 cells assessed as accumulation at G1 phase at 3 uM after 48 hrs by propidium iodide staining-based flow cytometry (reference value: 62.91%); type: functional
MGC-803 [5] = assay: Cell cycle arrest in human MGC803 cells assessed as accumulation at S phase at 3 uM after 48 hrs by propidium iodide staining-based flow cytometry (reference value: 30.38%); type: functional
MGC-803 [6] = assay: Cell cycle arrest in human MGC803 cells assessed as accumulation at G2 phase at 3 uM after 48 hrs by propidium iodide staining-based flow cytometry (reference value: 6.7%); type: functional

Telomerase reverse transcriptase, sequence (O14746 whole entry): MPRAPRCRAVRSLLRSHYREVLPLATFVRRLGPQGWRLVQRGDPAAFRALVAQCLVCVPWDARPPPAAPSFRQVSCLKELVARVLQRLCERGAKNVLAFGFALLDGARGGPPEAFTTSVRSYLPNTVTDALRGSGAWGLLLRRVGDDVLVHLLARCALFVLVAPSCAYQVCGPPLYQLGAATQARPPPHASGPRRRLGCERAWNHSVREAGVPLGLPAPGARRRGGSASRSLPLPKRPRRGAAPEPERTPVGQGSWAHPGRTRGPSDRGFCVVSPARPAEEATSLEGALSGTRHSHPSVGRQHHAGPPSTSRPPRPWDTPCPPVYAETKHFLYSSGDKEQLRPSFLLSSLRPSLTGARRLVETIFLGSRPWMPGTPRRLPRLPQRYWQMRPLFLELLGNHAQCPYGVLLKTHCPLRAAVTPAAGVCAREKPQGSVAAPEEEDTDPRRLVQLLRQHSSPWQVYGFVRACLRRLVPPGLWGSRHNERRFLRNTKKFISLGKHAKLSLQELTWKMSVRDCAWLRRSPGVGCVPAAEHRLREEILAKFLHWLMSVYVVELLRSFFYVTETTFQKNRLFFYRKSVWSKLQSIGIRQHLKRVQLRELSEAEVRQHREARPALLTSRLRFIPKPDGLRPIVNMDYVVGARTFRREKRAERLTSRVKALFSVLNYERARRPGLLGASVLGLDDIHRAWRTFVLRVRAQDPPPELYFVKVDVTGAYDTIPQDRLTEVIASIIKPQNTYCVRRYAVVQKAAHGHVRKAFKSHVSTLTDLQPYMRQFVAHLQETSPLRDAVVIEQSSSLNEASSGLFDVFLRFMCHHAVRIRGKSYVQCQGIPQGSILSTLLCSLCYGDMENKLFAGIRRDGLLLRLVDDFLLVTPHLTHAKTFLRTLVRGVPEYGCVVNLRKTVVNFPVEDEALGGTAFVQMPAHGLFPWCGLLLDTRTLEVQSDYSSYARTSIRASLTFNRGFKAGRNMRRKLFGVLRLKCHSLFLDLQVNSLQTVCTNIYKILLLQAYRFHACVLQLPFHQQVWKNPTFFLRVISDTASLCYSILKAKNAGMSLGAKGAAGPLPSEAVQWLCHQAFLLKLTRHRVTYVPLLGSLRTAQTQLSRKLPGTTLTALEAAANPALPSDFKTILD

Row | Compound | IC50 (MGC-803 [1]) [µM] | IC50 [2] [µM] | IC50 (Bcap37) [µM] | IC50 [3] [µM] | Activity (MGC-803 [4]) [%] | Activity (MGC-803 [5]) [%] | Activity (MGC-803 [6]) [%]
1 | CCCc1nn(C)c(C(N)=O)c1NC(=O)/C=C/c1ccccc1 | 3.44 | 8.11 | 46.7 | 1.98 |  |  | 
2 | CCCc1nn(C)c(C(N)=O)c1NC(=O)c1cc(OC)c(OC)c(OC)c1 | 4.57 | 13.4 | 40.4 | 7.87 |  |  | 
3 | CCCc1nn(C)c(C(N)=O)c1NC(=O)/C=C/c1cc(OC)c(OC)c(OC)c1 | 4.24 | 12.8 | 55.7 | 3.49 |  |  | 
4 | CCCc1nn(C)c(C(N)=O)c1NC(=O)c1cc(OC)c(OC)cc1OC | 29.5 | 34.8 | 33.5 | 12.2 |  |  | 
5 | CCCc1nn(C)c(C(N)=O)c1NC(=O)/C=C/c1ccco1 | 3.01 | 8.3 | 10.5 | 1.02 | 59.82 | 42.2 | 2.46
6 | CCCc1nn(C)c2c(=O)[nH]c(/C=C/c3ccccc3)nc12 | 22.6 | 17.2 | 45.3 |  |  |  | 
7 | CCCc1nn(C)c2c(=O)[nH]c(/C=C/c3cc(OC)c(OC)c(OC)c3)nc12 | 32.8 | 25.7 | 37.4 | 19 |  |  | 
8 | CCCc1nn(C)c2c(=O)[nH]c(/C=C/c3ccco3)nc12 | 7.14 | 10.3 | 28.7 | 15.2 |  |  | 
9 | O=c1[nH]cc(F)c(=O)[nH]1 [FLUOROURACIL] |  | 6.56 | 5.18 |  |  |  | 
